Read-outs that look alike come from different tables or passages of the source.
Columns and labels:
HepG2 = test: Antiproliferative activity; format: cell-based; conditions: Homo sapiens, HepG2, 48 h, read-out: antiproliferative activity IC50, HepG2
[1] = system: normal fibroblasts (WI-38); test: Cytotoxicity; conditions: for IC50: read-out: IC50, normal fibroblasts WI-38; for selectivity index (SI): SI = WI-38 IC50/IC50 against cancer cells; for toxicity to the normal fibroblasts (in words): WI-38 versus cancer cells
MCF-7 cells [2] = test: Cell cycle analysis; format: cell-based, human; conditions: MCF7, IC50 concentration, 48 h
MCF-7 cells [3] = test: Apoptosis assay by annexin V-PI; format: cell-based, human; conditions: MCF7, IC50 concentration, 48 h; for necrotic cells (upper left quadrant, UL): DMSO 0.1%
In short: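 MCF-7 cells seeded at 1 × 10⁵ cells per mL and held overnight at 37 °C, 5% CO₂. Test compound or DMSO added in fresh medium for 48 h. Cells trypsinized, washed twice in PBS, and stained 15 min with annexin V-FITC plus propidium iodide in binding buffer. Flow cytometry scored early apoptotic (LR), late apoptotic (UR) and necrotic (UL) quadrants.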

| Compound | IC50 (HepG2) [µM] | IC50 ([1]; Homo sapiens, WI-38, 48 h) [µM] | selectivity index (SI) [1] | also measured |
| --- | --- | --- | --- | --- |
| N#CC(=Cc1ccc(Cl)cc1)C(=O)Nc1nnc(NC(=O)c2ccccc2)s1 [Compound 7b, N-(5-(3-(4-Chlorophenyl)-2-cyanoacrylamido)-1,3,4-thiadiazol-2-yl)benzamide] | 14.7 ± 2.1 | 42.1 ± 2.7 | 2.4 |  |
| N#CC(=Cc1ccco1)C(=O)Nc1nnc(NC(=O)c2ccccc2)s1 [Compound 7c, N-(5-(2-Cyano-3-(furan-2-yl)acrylamido)-1,3,4-thiadiazol-2-yl)benzamide] | 16.3 ± 1.8 | 22.6 ± 3 | 0.8 |  |
| Nc1nnc(NC(=O)c2ccccc2)s1 [Compound 2, N-(5-Amino-1,3,4-thiadiazol-2-yl)benzamide] | 14.1 ± 1.5 | 17.6 ± 4.1 | 1.0 |  |
| N=c1oc2ccccc2cc1C(=O)Nc1nnc(NC(=O)c2ccccc2)s1 [Compound 4, N-(5-Benzamido-1,3,4-thiadiazol-2-yl)-2-imino-2H-chromene-3-carboxamide] | 48.5 ± 2.9 | 29.4 ± 2.2 | 1.3 | toxicity to the normal fibroblasts (in words) [1]: toxic to the normal fibroblasts |
| COc1cc(C=C(C#N)C(=O)Nc2nnc(NC(=O)c3ccccc3)s2)ccc1O [Compound 7f, N-(5-(2-Cyano-3-(4-hydroxy-3-methoxyphenyl)acrylamido)-1,3,4-thiadiazol-2-yl)benzamide] | 21.3 ± 3.7 | 14.5 ± 0.3 | 0.9 |  |
| O=C(Nc1nnc(NC(=O)c2cc3ccccc3oc2=O)s1)c1ccccc1 [Compound 5, N-(5-Benzamido-1,3,4-thiadiazol-2-yl)-2-oxo-2H-chromene-3-carboxamide] | 63.9 ± 8.9 | 91.2 ± 4.6 | 1.5 |  |
| COc1ccc(C=C(C#N)C(=O)Nc2nnc(NC(=O)c3ccccc3)s2)cc1 [Compound 6b, N-(5-(2-Cyano-3-(4-methoxyphenyl)acrylamido)-1,3,4-thiadiazol-2-yl)benzamide] | 15.9 ± 1.3 | 50.4 ± 0.9 | 4.9 | sub-G1 percent of cells (MCF-7 cells [2]; DMSO 7.4%): 53.6%; induction of apoptosis (in words) (MCF-7 cells [3]): did not induce apoptosis; necrotic cells (upper left quadrant, UL) (MCF-7 cells [3]): 12.5% |
| N#CC(=Cc1ccc(Cl)cc1Cl)C(=O)Nc1nnc(NC(=O)c2ccccc2)s1 [Compound 7a, N-(5-(2-Cyano-3-(2,4-dichlorophenyl)acrylamido)-1,3,4-thiadiazol-2-yl)benzamide] | 6.34 ± 0.9 | 9.18 ± 3.6 | 1.5 | toxicity to the normal fibroblasts (in words) [1]: toxic to the normal fibroblasts |
| N-(5-(2-Cyano-2-(4,6-dioxo-1-phenylpiperidin-2-ylidene)acetamido)-1,3,4-thiadiazol-2-yl)benzamide [Compound 13] |  |  | 0.5 | IC50 ([1]; MTT, 48 h, mean ±SEM, three independent experiments): 23.6 ± 3.2 µM |
| N#CCC(=O)Nc1nnc(NC(=O)c2ccccc2)s1 [Compound 3, N-(5-(2-Cyanoacetamido)-1,3,4-thiadiazol-2-yl)benzamide] | 31.3 ± 5.1 | 37.4 ± 2.5 | 1.2 |  |
| N#CC(=Cc1ccc([N+](=O)[O-])cc1)C(=O)Nc1nnc(NC(=O)c2ccccc2)s1 [Compound 7e, N-(5-(2-Cyano-3-(4-nitrophenyl)acrylamido)-1,3,4-thiadiazol-2-yl)benzamide] | 56.3 ± 7.8 | 23.4 ± 3.6 | 0.4 |  |
| N#CC(=Cc1cccs1)C(=O)Nc1nnc(NC(=O)c2ccccc2)s1 [Compound 7d, N-(5-(2-Cyano-3-(thiophen-2-yl)acrylamido)-1,3,4-thiadiazol-2-yl)benzamide] | 66.1 ± 3.5 | 12.3 ± 1.2 | 0.4 | toxicity to the normal fibroblasts (in words) [1]: toxic to the normal fibroblasts |

Now from value to compound, other results behind:

| IC50 (HepG2) [µM] | Compound | IC50 ([1]; Homo sapiens, WI-38, 48 h) [µM] | selectivity index (SI) [1] | also measured |
| --- | --- | --- | --- | --- |
| 12.5 ± 1 | CSC(SC)=C(C#N)C(=O)Nc1nnc(NC(=O)c2ccccc2)s1 [Compound 17, N-(5-(2-Cyano-3,3-bis(methylthio)acrylamido)-1,3,4-thiadiazol-2-yl)benzamide] | 81.2 ± 4.1 | 6.0 |  |
| 19.4 ± 1.5 | N#CC(C(=O)Nc1nnc(NC(=O)c2ccccc2)s1)=C1Nc2ccccc2O1 [Compound 19, N-(5-(2-(Benzo[d]oxazol-2(3H)-ylidene)-2-cyanoacetamido)-1,3,4-thiadiazol-2-yl)benzamide] | 60.3 ± 3.7 | 6.1 | cells arrested at G2/M (MCF-7 cells [2]; DMSO 4.6%): 23.3%; necrotic cells (upper left quadrant, UL) (MCF-7 cells [3]): 15%; early apoptosis (lower-right quadrant, LR) (MCF-7 cells [3]; DMSO 3.2%): 15% |
| 29.6 ± 3.1 | N#CC(C(=O)Nc1nnc(NC(=O)c2ccccc2)s1)=C1Oc2cccnc2O1 [Compound 20, N-(5-(2-([1,3]dioxolo[4,5-b]pyridin-2-ylidene)-2-cyanoacetamido)-1,3,4-thiadiazol-2-yl)benzamide] | 42.7 ± 2.7 | 1.5 |  |
| 14.7 ± 2.3 | N#CC(C(=O)Nc1nnc(NC(=O)c2ccccc2)s1)C(=S)Nc1ccccc1 (centres unmarked) [Compound 16, N-(5-(2-Cyano-3-(phenylamino)-3-thioxopropanamido)-1,3,4-thiadiazol-2-yl)benzamide] | 85.9 ± 1.9 | 4.1 |  |
| 4.5 ± 0.2 | COc1cccc2c1C(=O)c1c(O)c3c(c(O)c1C2=O)C[C@@](O)(C(=O)CO)C[C@@H]3O[C@H]1C[C@H](N)[C@H](O)[C@H](C)O1 [DOX, Doxorubicin, reference compound] |  |  |  |
| > 100 | N#CC(C(=O)Nc1nnc(NC(=O)c2ccccc2)s1)=C1SCCN1c1ccccc1 [Compound 14, N-(5-(2-Cyano-2-(3-phenylthiazolidin-2-ylidene)acetamido)-1,3,4-thiadiazol-2-yl)benzamide] | 53.8 ± 3.4 | 0.8 |  |
| 47.3 ± 8.2 | N#CC(C(=O)Nc1nnc(NC(=O)c2ccccc2)s1)=C1Nc2ccccc2N1 [Compound 18, N-(5-(2-Cyano-2-(1,3-dihydro-2H-benzo[d]imidazole-2-ylidene)acetamido)-1,3,4-thiadiazol-2-yl)benzamide] | > 100 | 1.5 |  |
| 69.5 ± 6.5 | N#CC(C(=O)Nc1nnc(NC(=O)c2ccccc2)s1)=C1SC(=O)CN1c1ccccc1 [Compound 12, N-(5-(2-Cyano-2-(5-oxo-3-phenylthiazolidin-2-ylidene)acetamido)-1,3,4-thiadiazol-2-yl)benzamide] | > 100 |  |  |
| 19.4 ± 1.5 | Cc1cc(-c2ccccc2)n(-c2nnc(NC(=O)c3ccccc3)s2)c(=O)c1C#N [Compound 10, N-(5-(3-Cyano-4-methyl-2-oxo-6-phenylpyridin-1(2H)-yl)-1,3,4-thiadiazol-2-yl)benzamide] | > 100 | 1.7 |  |
| 39.1 ± 2.7 | Cc1cc(C)n(-c2nnc(NC(=O)c3ccccc3)s2)c(=O)c1C#N [Compound 9, N-(5-(3-Cyano-4,6-dimethyl-2-oxopyridin-1(2H)-yl)-1,3,4-thiadiazol-2-yl)benzamide] | 50.4 ± 0.9 | 2.5 |  |
| 16.8 ± 1.7 | N#Cc1c(Nc2ccccc2)n2nc(NC(=O)c3ccccc3)sc2nc1=O [Compound 15, N-(6-Cyano-7-oxo-5-(phenylamino)-7H-[1,3,4]thiadiazolo[3,2-a]pyrimidin-2-yl)benzamide] | 19.4 ± 1.5 | 1.4 |  |

— article PMC10209631 (RSC Advances, 2023)
